In the library only some 2.2% were active in any assay of this set; here they are far more common.
PPC-1+TRAIL kill: kills PPC-1 cancer cells in the presence of TRAIL. cell killing (% activity), % at 4 µM or 5 µM. 220,000 compounds, 0.41% hits. PPC-1 cells + TRAIL, ATPLite viability luminescence;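 active = cell killing above 50% in the first pass at 4 µM, then a duplicate retest at 5 µM averaging 50% or more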;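 also: plate controls were cells with TRAIL plus DMSO for no effect and medium-only wells lacking cells for full effect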
C8 TRAIL sens: sensitizes caspase-8 expressing cells to TRAIL. inhibition (viability loss, TRAIL sensitization), % at 10 µM. NB7+C8 cells + TRAIL, ATPlite viability luminescence. 360,000 compounds, 1% hits. AID 624354;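 active = compounds causing at least 50% loss of cell viability in the single-dose screen, relative to plate controls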
FLuc stim CS: firefly luciferase counter-screen for stimulation assays; 200,000 tested, under 10 active; P08659; AID 1027; ATPlite luciferase biochemical, luminescence, 10 min; 0 = ATP-free wells, 1 = DMSO control; activation factor at 10 µM;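 active = luciferase activation factor, scaled between plate controls, of at least 2 with compound at 10 µM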
Target sequence (P08659 whole entry, looked up): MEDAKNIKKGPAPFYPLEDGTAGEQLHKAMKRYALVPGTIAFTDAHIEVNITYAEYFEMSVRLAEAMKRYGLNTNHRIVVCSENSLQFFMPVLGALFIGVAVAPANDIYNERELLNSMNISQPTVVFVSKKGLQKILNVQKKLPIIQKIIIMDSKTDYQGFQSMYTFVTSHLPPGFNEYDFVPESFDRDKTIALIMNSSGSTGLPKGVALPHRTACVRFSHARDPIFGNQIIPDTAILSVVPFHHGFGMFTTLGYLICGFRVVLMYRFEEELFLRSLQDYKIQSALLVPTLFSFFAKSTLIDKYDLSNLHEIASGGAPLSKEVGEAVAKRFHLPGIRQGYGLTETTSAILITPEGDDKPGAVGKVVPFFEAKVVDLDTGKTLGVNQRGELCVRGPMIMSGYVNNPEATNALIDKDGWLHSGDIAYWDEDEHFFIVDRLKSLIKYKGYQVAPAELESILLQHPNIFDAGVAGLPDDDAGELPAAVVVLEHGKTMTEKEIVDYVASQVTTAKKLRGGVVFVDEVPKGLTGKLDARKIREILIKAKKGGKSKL
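Assay system: Luciferase/luciferin detection reagent, cell-free biochemical luciferase assay / Also added: ATP substrate / Schedule: 10 min at ambient temperature / Measured by: luminescence measurement of luciferase light output / Benchmarks: low control with PBS replacing ATP, high control enzyme plus ATP without compound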
NF-kB expr up: raises NF-kB expression in human neuronal cells; NF-kB reporter expression; stronger effect = higher value; fold change at 12.5 µM; 190,000 compounds, 1.6% hits; in the data active = fold change above about 3.3
APP 5'UTR act: APP 5'UTR luciferase reporter activation. 190,000 compounds, 1% hits. SH-SY5Y APP 5'UTR luciferase reporter, luminescence; zero percent = DMSO vehicle wells. activation, % at 2 µM. AID 1276;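 active = activation above a set limit, based on mean plus 3 SD of controls, cut at about 140% in these data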
FLuc inhib CS: inhibits firefly luciferase, flagging false hits in luciferase inhibition screens; P08659; 200,000 compounds, 1.5% hits; inhibition, % at 10 µM; AID 1006; ATPLite firefly luciferase biochemical luminescence, 10 min;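 active = inhibition above about 50% when tested at 10 µM, limit read from the data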
Active calls of the source: *; nt = no result given.

SMILES	PPC-1+TRAIL kill	C8 TRAIL sens	FLuc stim CS	NF-kB expr up	APP 5'UTR act	FLuc inhib CS
CC(C)=CC(=O)Nc1ccc2c(c1)OCO2	23.9	31.8	0.5	4.53*	126.1	51.1*
Clc1cccc(-c2nc3c4ccccc4ccn3c2CC2CCCCC2)c1	nt	-11.4	nt	nt	nt	nt
OC[C@@H]1CN(Cc2ccc3c(c2)OCO3)C[C@H](n2cnc3c(NCc4ccncc4)ncnc32)O1	nt	-5.6	nt	nt	nt	nt
O=C(O)c1cc(/C=C/c2ccc(N3CCOCC3)c([N+](=O)[O-])c2)nc2ccccc12	43.4	64.2*	nt	nt	nt	nt
O=c1c2c(nc3cc(-c4cccc(Cl)c4)[nH]n13)CCC2	9.7	12.7	0.5	5.44*	143.1*	46.9
Cc1cc(C)n2c(NC3CCCCC3)c(CC(C)C)nc2n1	nt	3.0	nt	nt	nt	nt
COc1cc(C(=O)Nc2ccc3c(c2)OCCO3)ccc1OC(C)C	29.1	15.6	0.6	2.04	45.7	41.3
Cc1ccc(-c2nn(-c3ccccc3)cc2CO)o1	22.4	15.8	0.7	3.81*	97.5	25.5
Cc1cc(C)cc(Cn2cc(CN3CC(N4CCN(CCO)CC4)CS3(=O)=O)nn2)c1 (centres undefined)	nt	6.0	nt	nt	nt	nt
c1ccc2[nH]c(NN=C3CCCCCC3)nc2c1	20.3	16.1	0.2	1.11	46.1	82.5*
Nc1c2c(nc3sc4c(c13)CCCCC4)CCCCC2	3.5	65.0*	0.4	3.99*	185.1*	61.9*
O=C(COc1ccc(Cl)cc1)c1ccc(O)cc1O	18.5	7.2	nt	nt	nt	nt
N/C(=N\OC(=O)Oc1ccccc1)c1cccc([N+](=O)[O-])c1	28.7	-8.1	1	1.2	-9.7	3.6
CCN1CCN(Cc2ccc(NC(=O)c3ccc(C)c(NC(=O)C(=O)c4c[nH]c5ccccc45)c3)cc2C(F)(F)F)CC1	-2.3	88.9*	nt	nt	nt	nt
Cn1cccc1C(=O)C(=O)Nc1ccccc1C(F)(F)F	11.7	5.8	0.8	1.8	57.3	18.5
CC[C@H](C)/C=C(C)/C=C/C1=CC2=CC(=O)[C@]3(C)OC(=O)[C@@H](C(C)=O)[C@@H]3C2=CO1	-7.1	7.0	1.1	3.8*	-3.1	-9.6
CC(/C=N/NC(=O)c1cccs1)=C\c1ccco1	19.2	2.2	0.4	5.55*	160.1*	56.7*
N#C/C(=C\c1cc(Cl)cc(Cl)c1O)C(=O)NC1CCCCC1	9.7	54.1*	1.1	1.31	-9.7	-9.7
CN(C)S(=O)(=O)n1cc(/C=C(\NC(=O)c2ccccc2F)C(=O)N2CCCCC2)c2ccccc21	nt	-17.4	nt	nt	nt	nt
Cc1cccc(C)c1NC(=O)C(c1cc2ccccc2o1)N1CCN(C)CC1 (centres undefined)	nt	-3.9	nt	nt	nt	nt
O=C(N/N=C/c1cccnc1)c1cccs1	8.6	-0.1	nt	nt	nt	nt
COC(=O)N(C)c1nc2ccccc2s1	-3.1	2.9	0.9	1.29	17.4	7.1
Cc1cc2ccccc2c(=O)n1CC(=O)NCCC1=CCCCC1	20.7	-1.3	0.4	1.13	-6.2	60.1*
Brc1ccc(-c2cn3c(n2)SCC3)cc1	19.8	21.6	0.7	5.16*	157.2*	31.9
COc1ccc(NC(=O)c2ccc3c(c2)OCCO3)cc1OC	nt	52.2*	nt	nt	nt	nt
SMILES	PPC-1+TRAIL kill	C8 TRAIL sens	FLuc stim CS	NF-kB expr up	APP 5'UTR act	FLuc inhib CS
COc1ccc(Cc2c(-c3ccc(Cl)cc3)nc3cc(C)c(Br)c(C)n23)c(C)c1	nt	2.5	nt	nt	nt	nt
Cc1ccc(CSc2ccc(-c3ccco3)nn2)cc1	30.9	40.3	0.4	3.3*	71.4	55.0*
COc1ccc2c(c1OC)C(=O)N1c3cccc(Cl)c3C(=O)OC21 (centres undefined)	7.4	6.8	1	1.2	11.1	3.9
COc1ccc(-c2csc(C3=C(O)CN(CCCN4CCCC4=O)C3=N)n2)cc1OC	26.0	12.1	0.4	0.92	41.4	55.9*
CC(C)C1COC(c2cccc3ccccc23)=N1 (centres undefined)	-1.8	15.3	0.7	3.69*	102.9	32.3
Cc1csc(SCc2nnc(-c3ccccc3Br)o2)n1	4.9	7.4	0.8	5.44*	185.3*	19.7
Cc1nc(Cl)sc1C(=O)Nc1ccc(C(C)(C)C)cc1	nt	19.9	nt	nt	nt	nt
O=C1c2c(O)ccc(O)c2C(=O)c2c(NCCNCCO)ccc(NCCNCCO)c21	nt	82.4*	nt	nt	nt	nt
Nc1c2ccccc2nc2ccccc12	28.6	63.9*	nt	nt	nt	nt

Bioassay records as filed in PubChem BioAssay.
